Screens from PubChem BioAssay.
Env fusion inh = HIV envelope-mediated fusion inhibition; hit rate 1.1% among 360,000; HeLa-JRFL Env/CEM21 cell fusion, luciferase; inhibition, % at 12.3 µM; AID 651610;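 active means mean replicate inhibition score of at least 50 and every replicate individually at or above 50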
rRNA inh HTS = selective bacterial rRNA inhibition in E. coli; E. coli WT GFP vs humanized-ribosome RFP mutants, fluorescence, 24 h; hits give low values; DMSO median 0, no signal -100; GFP signal change (wild-type ribosome), % (no concentration beside the values); hit rate 1.6% among 350,000; AID 720706;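 active means significant combined selectivity score with lowered wild-type GFP, culture density cut under 30%, mutant RFP and density less affected; inactive means any of these conditions unmet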
FN deposit inh = fibronectin deposition inhibition; AH1F fibroblasts, Alexa488-fibronectin deposition fluorescence, overnight; inhibition, % at 12.6 µM; hit rate 0.086% among 350,000; AID 743247;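 active means mean inhibition across replicates of 30% or more, regardless of how many single replicates reach that level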
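Measured by – fluorescence 485/525 nm · System – AH1F fibroblast monolayer, labelled fibronectin deposition · Amount – 10000 cells per well · Buffer or medium – serum-reduced DMEM (2% serum) · Doses – single dose, pinned · Also added – fluorescent fibronectin at 24 nM final · Schedule – 1 h cell attachment, overnight exposure to compound and label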
ERp5 inh = blocks human ERp5 reductase activity on insulin; ERp5 insulin aggregation, absorbance 650 nm, 90 min; inhibition, % at 9.99 µM; hit rate 0.05% among 350,000; AID 651711;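 active means mean replicate inhibition above about 25%, with every replicate also reaching it, limit read from the data, passing the limit was not always enough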
Target sequence (Q15084 whole entry, looked up): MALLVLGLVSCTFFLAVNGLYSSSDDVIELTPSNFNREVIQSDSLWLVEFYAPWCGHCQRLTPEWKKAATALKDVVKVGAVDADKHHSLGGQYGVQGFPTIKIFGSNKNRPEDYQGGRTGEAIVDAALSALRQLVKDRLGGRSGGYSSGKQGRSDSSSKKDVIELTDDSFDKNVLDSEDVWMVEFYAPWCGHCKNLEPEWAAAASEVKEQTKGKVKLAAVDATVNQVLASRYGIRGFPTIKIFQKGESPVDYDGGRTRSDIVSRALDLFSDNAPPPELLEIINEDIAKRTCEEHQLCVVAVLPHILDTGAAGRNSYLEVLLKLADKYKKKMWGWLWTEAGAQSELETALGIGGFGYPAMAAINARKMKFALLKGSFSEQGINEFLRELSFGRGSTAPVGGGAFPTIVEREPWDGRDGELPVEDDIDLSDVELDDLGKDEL
PvdQ inh = blocks Pseudomonas aeruginosa PvdQ acylase activity. purified PvdQ acylase, fluorescence plate reader. inhibition, % at 10 µM. hit rate 0.063% among 340,000. AID 488965; in the data active means inhibition above about 30%, passing the limit was not always enough
PDI inh = PDI (human) enzyme inhibition; PDI insulin aggregation turbidity, A650, 90 min; inhibition, % at 10 µM; hit rate 0.052% among 350,000; AID 588391; P07237;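 active means mean inhibition across replicates of 30% or more, whatever share of single replicates reach that level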
Numbers stand for hits; . = inactive; / = not tested or not shown; [ ] = remark or other dose. Shown are actives, neighbours in structure and some others; about 2.2% of the full set was active somewhere.

SMILES | Env fusion inh | rRNA inh HTS | FN deposit inh | ERp5 inh | PvdQ inh | PDI inh
COc1ccc(C)cc1NC(=O)c1ccc(CN2CCc3ccccc3C2)cc1 | . | -24 | . | . | . | .
C[C@H](CO)N1C[C@H](C)[C@H](CN(C)C(=O)Nc2ccc3c(c2)OCO3)Oc2ncc(C#CCN(C)C)cc2C1=O | . | . | . | . | / | /
CO[C@H]1CN(C)C(=O)c2ccc(NC(=O)C3CCC3)cc2OC[C@@H](C)N(CC2CCCCC2)C[C@@H]1C | 58.4[16.7 µM] | . | . | . | / | /
COC(=O)[C@@H](CC(C)C)NS(=O)(=O)N(Cc1ccccc1)[C@@H](CC(C)C)C(=O)OC | 55.0 | . | . | . | . | .
Cc1ccc(CSC(Nc2ccc(F)cc2)=C(C#N)C#N)cc1 | 68 | / | . | . | . | .
COCC(=O)Nc1ccc2c(c1)C(=O)N(C)C[C@@H](OC)[C@H](C)CN[C@H](C)CO2 | . | . | . | / | / | /
O=S(=O)(c1ccc(Cl)cc1)N1CCCC(c2nc(-c3ccc(F)cc3)no2)C1 (configuration not stated) | . | . | . | . | . | .
CC(=O)N(C1=C(Cl)C(=O)c2ccccc2C1=O)C1CCCCC1 | . | . | 79.7 | . | . | .
CCCN(CC1CC1)C(=O)CSc1ncnc2sccc12 | . | -18 | . | . | . | .
N#Cc1c(Cl)nsc1NC(=O)c1ccccc1 | 59.9 | . | . | . | . | .
CO[C@H]1CN(C)C(=O)c2cc(NC(=O)C3CCOCC3)ccc2OC[C@@H](C)N(Cc2nccs2)C[C@@H]1C | / | . | . | . | / | /
COc1cc(CO)cc(Br)c1OCC(=O)Nc1cccc2ccccc12 | . | -24 | . | . | . | .
CN(C)c1ccc2c(c1)[C@@H]1C[C@@H](CC(=O)O)O[C@@H](CO)[C@@H]1O2 | . | . | / | . | / | /
COC(=O)C1CCCN1C(C(=O)NC1CCCCC1)c1ccc(Cl)cc1 (configuration not stated) | 66 | . | . | . | . | .
CC[C@]1(C(=O)OC)[C@H]2C(=O)N(Cc3ccccc3)C(=O)[C@H]2[C@H]2CN=C(SCc3ccc(C)cc3)N21 | 69 | . | . | . | . | .
COc1cc(CSc2nnnn2-c2ccc(C)cc2)cc(OC)c1OC | 95 | / | . | / | . | .
O=C1/C(=C/c2ccc([N+](=O)[O-])cc2)Oc2cc(O)ccc21 | . | . | . | . | 69.3 | .
Cc1ccc(-n2c(Cc3cccc4ccccc34)n[nH]c2=S)c(C)c1 | . | -45.2 | . | . | . | .
Cc1noc(C)c1S(=O)(=O)N(C)C[C@H]1OCCCC[C@H](C)Oc2ccc(NC(=O)Nc3ccc4c(c3)OCO4)cc2C(=O)N([C@H](C)CO)C[C@@H]1C | 56.9[16.7 µM] | . | / | / | / | /
COc1cccc(S(=O)(=O)N(C)C[C@H]2Oc3ncc(-c4cccc(C(=O)N(C)C)c4)cc3C(=O)N([C@H](C)CO)C[C@@H]2C)c1 | . | . | . | . | / | /
Cc1ccc(NC(=O)Nc2cc(C)on2)cc1 | . | . | . | . | . | .
C[C@@H]1CN([C@H](C)CO)C(=O)c2cc(NC(=O)NC3CCCCC3)ccc2O[C@@H]1CN(C)Cc1ccc(C(=O)Nc2ccccc2N)cc1 | / | . | . | / | / | /
O=C(N/N=C/c1sc(N2CCOCC2)nc1-c1ccccc1)c1ccc(O)cc1 | . | . | . | . | . | .
Cc1ccc(S(=O)(=O)N(C)C[C@H]2Oc3cc(C4=CCCC4)ccc3S(=O)(=O)N([C@H](C)CO)C[C@H]2C)cc1 | 60[16.7 µM] | . | / | . | / | /
Cc1c(C(=O)N2CCN(C)CC2)oc2ccc(Br)cc12 | . | . | . | . | . | .
COc1ccc(NC(=O)C[C@H]2CC[C@H]3[C@@H](COc4ccc(NC(=O)C5CC5)cc4C(=O)N3C)O2)cc1 | . | . | . | / | / | /
COc1ccc(NC(=O)Nc2ccc3c(c2)N(C)C(=O)CS3)cc1Cl | 76 | / | / | / | . | .
Nc1ccc(N=Nc2ccccc2O)c(N)c1 | . | -40.3 | . | . | / | .
Cc1ccc(S(=O)(=O)Nc2cccc3c2O[C@H](CN(C)Cc2ccc(Cl)c(Cl)c2)[C@H](C)CN([C@H](C)CO)C3=O)cc1 | 85.2[16.7 µM] | . | / | / | / | /
